ChEMBL document CHEMBL1141336, “Isolation and structure elucidation of kadlongilactones C-F from Kadsura longipedunculata by NMR spectroscopy and DFT computational methods” (J Nat Prod, 2007)
Counter-ions that a name gives are not always drawn.

Legend:
HT-29 = assay: Cytotoxicity against human HT29 cells after 72 hrs by SRB assay; type: functional, cell-based; details: HT-29, 72 h
Outline: (§1)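 Adherent tumour cells were seeded in 96-well plates 24 h before dosing and exposed continuously to a series of compound concentrations for 72 h. Cells were then fixed and stained with sulforhodamine B to read out cytotoxicity.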

A549 = assay: Cytotoxicity against human A549 cells after 72 hrs by SRB assay; type: functional, cell-based; details: A549, 72 h; outline: as §1
K562 = assay: Cytotoxicity against human K562 cells after 72 hrs by trypan blue exclusion method; details: K562, 72 h

Compound | IC50 (HT-29) | IC50 (A549) | IC50 (K562)
CO[C@H]1C[C@]2(C)[C@@H](C[C@]3(O)C=C4C=CC(=O)OC(C)(C)[C@@H]4CC[C@@H]23)C2=C1[C@H](C)[C@@H]1OC(=O)C(C)=C[C@@H]1C2 [KADLONGILACTONE E] | 1.32 µM | 0.88 µM | 3.35 µM
CC1=C[C@@H]2CC3=C([C@H](O)C[C@]4(C)[C@H]3C[C@]3(O)C=C5C=CC(=O)OC(C)(C)[C@@H]5CC[C@@H]43)[C@H](C)[C@@H]2OC1=O [KADLONGILACTONE A] | 1.44 µM | 1.24 µM | 3.44 µM
CC1=C[C@@H]2CC3=C([C@@H](O)C[C@]4(C)[C@H]3C[C@]3(O)C=C5C=CC(=O)OC(C)(C)[C@@H]5CC[C@@H]43)[C@H](C)[C@@H]2OC1=O [KADLONGILACTONE D] | 1.64 µM | 0.49 µM | 1.92 µM
CC(=O)[C@]1(N)Cc2c(O)c3c(c(O)c2[C@@H](O[C@H]2C[C@H](O)[C@H](O)CO2)C1)C(=O)c1ccccc1C3=O [AMRUBICIN HYDROCHLORIDE] | 4.36 µM | 0.82 µM | 1.26 µM
CO[C@@H]1C[C@]2(C)[C@@H](C[C@]3(O)C=C4C=CC(=O)OC(C)(C)[C@@H]4CC[C@@H]23)C2=C1[C@H](C)[C@@H]1OC(=O)C(C)=C[C@@H]1C2 [KADLONGILACTONE C] | 2.08 µM | 1.45 µM | 3.61 µM
